What was measured:
[1] = Cytotoxicity against human Hepatoma cells; assay type: cell-based
[2] = Mean residence time in Sprague-Dawley rat liver at 10 mg/kg, sc; assay type: ADME, organism-based; parameters: dose 10 mg/kg, route subcutaneous
Procedure, shortened: (§1)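 Male Sprague–Dawley rats got a single subcutaneous dose of 10 mg/kg (n = 2) in 10% PEG300–10% HPCD in water. Plasma and liver concentrations were measured over time after dosing. Footnotes mark concentrations taken at 0.5 h and at 2 h postdosing. One compound was given as its tri-sodium salt.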

[3] = Half life in Sprague-Dawley rat liver at 10 mg/kg, sc; assay type: ADME, organism-based; parameters: dose 10 mg/kg, route subcutaneous; procedure, shortened: as §1
[4] = Mean residence time in Sprague-Dawley rat plasma at 10 mg/kg, sc; assay type: ADME, organism-based; parameters: dose 10 mg/kg, route subcutaneous; procedure, shortened: as §1
[5] = AUC in Sprague-Dawley rat liver at 10 mg/kg, sc; assay type: ADME, organism-based; parameters: dose 10 mg/kg, route subcutaneous; procedure, shortened: as §1
[6] = Half life in Sprague-Dawley rat plasma at 10 mg/kg, sc; assay type: ADME, organism-based; parameters: dose 10 mg/kg, route subcutaneous; procedure, shortened: as §1
[7] = AUC in Sprague-Dawley rat plasma at 10 mg/kg, sc; assay type: ADME, organism-based; parameters: dose 10 mg/kg, route subcutaneous; procedure, shortened: as §1
[8] = Cmax in Sprague-Dawley rat plasma at 10 mg/kg, sc at 0.5 hrs; assay type: ADME, organism-based; parameters: dose 10 mg/kg, route subcutaneous; procedure, shortened: as §1
[9] = Cmax in Sprague-Dawley rat liver at 10 mg/kg, sc at 2 hrs; assay type: ADME, organism-based; parameters: dose 10 mg/kg, route subcutaneous; procedure, shortened: as §1
Hepatitis C virus = assay: Antiviral activity against HCV infected in human hepatoma cells assessed as inhibition of viral replication; assay type: functional, organism-based, Hepacivirus hominis

SMILES	IC50 (Hepatitis C virus) [µM]	CC50 [1] [µM]	other results
CCCCCCCC(=O)CCCCCC/C=C/[C@H](C(=O)N[C@@H](Cc1ccc(OCC=C(C)C)cc1)C(=O)O)[C@@](O)(CC(=O)O)C(=O)O	–	> 5	–
CCCCCCCC(=O)CCCCCC/C=C/[C@H](C(=O)N[C@@H](Cc1ccc(-c2cccc(OC)c2)cc1)C(=O)[O-])[C@@](O)(CC(=O)[O-])C(=O)[O-].[Na+].[Na+].[Na+]	–	–	MRT [2]: 16.1 h; half-life [3]: 21.3 h; MRT [4]: 12.9 h; AUC [5]: 82.9 µg·h/mL; half-life [6]: 14.8 h; AUC [7]: 2.59 µg·h/mL; Cmax [8]: 0.351 µg/mL; Cmax [9]: 5.92 µg/mL
CC#CCOc1ccc(C[C@H](NC(=O)[C@@H](/C=C/CCCCCCC(=O)CCCCCCC)[C@@](O)(CC(=O)[O-])C(=O)[O-])C(=O)[O-])cc1.[Na+].[Na+].[Na+]	–	–	MRT [2]: 7.3 h; half-life [3]: 4.75 h; MRT [4]: 5.48 h; AUC [5]: 49.6 µg·h/mL; half-life [6]: 3.99 h; AUC [7]: 3.05 µg·h/mL; Cmax [8]: 0.604 µg/mL; Cmax [9]: 7.1 µg/mL
CCCCCCCC(=O)CCCCCC/C=C/[C@H](C(=O)N[C@@H](Cc1ccc(OCc2ccccc2)cc1)C(=O)[O-])[C@@](O)(CC(=O)[O-])C(=O)[O-].[Na+].[Na+].[Na+]	–	–	MRT [2]: 17 h; half-life [3]: 27.3 h; MRT [4]: 13.6 h; AUC [5]: 100 µg·h/mL; half-life [6]: 9.81 h; AUC [7]: 2.69 µg·h/mL; Cmax [8]: 0.209 µg/mL; Cmax [9]: 6.59 µg/mL
CCCCCCCC(=O)CCCCCC/C=C/[C@H](C(=O)N[C@@H](CC1CCCCC1)C(=O)O)[C@@](O)(CC(=O)O)C(=O)O	> 5	> 5	–
CCCCCCCC(=O)CCCCCC/C=C/[C@H](C(=O)N[C@@H](Cc1ccc2ccccc2c1)C(=O)O)[C@@](O)(CC(=O)O)C(=O)O	0.014	> 5	–
CCCCCCCC(=O)CCCCCC/C=C/[C@H](C(=O)N[C@@H](Cc1ccc(OCCC)cc1)C(=O)O)[C@@](O)(CC(=O)O)C(=O)O	0.0026	> 5	–
CCCCCCCC(=O)CCCCCC/C=C/[C@H](C(=O)N[C@@H](Cc1ccc(OCCCC)cc1)C(=O)O)[C@@](O)(CC(=O)O)C(=O)O	0.0012	> 5	–
CCCCCCCC(=O)CCCCCC/C=C/[C@H](C(=O)N[C@@H](Cc1ccc(Oc2ccccc2)cc1)C(=O)O)[C@@](O)(CC(=O)O)C(=O)O	0.0019	> 5	–
CCCCCCCC(=O)CCCCCC/C=C/[C@H](C(=O)N[C@@H](Cc1ccc(-c2ccccc2)cc1)C(=O)O)[C@@](O)(CC(=O)O)C(=O)O	0.0016	> 5	–
CCCCCCCC(=O)CCCCCC/C=C/[C@H](C(=O)N[C@@H](Cc1ccc(-c2cccc(OC)c2)cc1)C(=O)O)[C@@](O)(CC(=O)O)C(=O)O	0.0026	> 1	–
CCCCCCC(=O)CCCCCC/C=C/[C@H](C(=O)N[C@@H](Cc1ccc(OCCC(C)C)cc1)C(=O)O)[C@@](O)(CC(=O)O)C(=O)O	0.019	> 1	–
CCCC(=O)CCCCCC/C=C/[C@H](C(=O)N[C@@H](Cc1ccc(OCCC(C)C)cc1)C(=O)O)[C@@](O)(CC(=O)O)C(=O)O	0.8	> 5	–
CCCCCC(=O)CCCCCCCC/C=C/[C@H](C(=O)N[C@@H](Cc1ccc(OCCC(C)C)cc1)C(=O)O)[C@@](O)(CC(=O)O)C(=O)O	0.0014	> 1	–
CC(C)CCOc1ccc(C[C@H](NC(=O)[C@@H](/C=C/CCCCCCC(=O)Cc2ccccn2)[C@@](O)(CC(=O)O)C(=O)O)C(=O)O)cc1	> 1	> 1	–
CC(C)CCOc1ccc(C[C@H](NC(=O)[C@@H](/C=C/CCCCCCC(=O)CCc2ccccc2)[C@@](O)(CC(=O)O)C(=O)O)C(=O)O)cc1	0.29	> 1	–
CC(C)CCOc1ccc(C[C@H](NC(=O)[C@@H](/C=C/CCCCCCC(=O)CCC2CCCCC2)[C@@](O)(CC(=O)O)C(=O)O)C(=O)O)cc1	0.032	> 1	–
CCCCCCCC(=O)CCCCCC/C=C/[C@H](C(=O)NCCc1ccc(OCCC(C)C)cc1)[C@@](O)(CC(=O)O)C(=O)O	1	> 5	–
CCCCCCCC(=O)CCCCCC/C=C/[C@H](C(=O)N[C@@H](Cc1ccc(OCCCC(C)C)cc1)C(=O)O)[C@@](O)(CC(=O)O)C(=O)O	0.012	> 1	–
CCCCCCCC(=O)CCCCCC/C=C/[C@H](C(=O)N[C@@H](Cc1cccs1)C(=O)O)[C@@](O)(CC(=O)O)C(=O)O	0.49	> 1	–
CCCCCCCCCCCCCC/C=C/[C@H](C(=O)NC(Cc1ccc(OCC=C(C)C)cc1)C(=O)O)[C@@](O)(CC(=O)O)C(=O)O (some centres undefined)	0.155	> 50	–

Second part, led by results:

IC50 (Hepatitis C virus) [µM]	SMILES	CC50 [1] [µM]	other results
> 1	CCCCCCCC(=O)CCCCCC/C=C/[C@H](C(=O)N[C@@H](Cc1cccc2ccccc12)C(=O)O)[C@@](O)(CC(=O)O)C(=O)O	> 1	–
0.0064	CCCCCCCC(=O)CCCCCC/C=C/[C@H](C(=O)N[C@@H](Cc1ccc(OC)cc1)C(=O)O)[C@@](O)(CC(=O)O)C(=O)O	> 5	–
0.0012	CC#CCOc1ccc(C[C@H](NC(=O)[C@@H](/C=C/CCCCCCC(=O)CCCCCCC)[C@@](O)(CC(=O)O)C(=O)O)C(=O)O)cc1	> 5	–
0.038	CCCCCCCC(=O)CCCCCC/C=C/[C@H](C(=O)N[C@@H](Cc1ccc(OCCCN)cc1)C(=O)O)[C@@](O)(CC(=O)O)C(=O)O	> 1	–
0.00032	CCCCCCCC(=O)CCCCCC/C=C/[C@H](C(=O)N[C@@H](Cc1ccc(OCc2ccccc2)cc1)C(=O)O)[C@@](O)(CC(=O)O)C(=O)O	> 5	–
0.01	CCCCCCCC(=O)CCCCCC/C=C/[C@H](C(=O)N[C@@H](Cc1ccc(-c2cccnc2)cc1)C(=O)O)[C@@](O)(CC(=O)O)C(=O)O	> 1	–
0.0051	CCCCCCCCCC(=O)CCCC/C=C/[C@H](C(=O)N[C@@H](Cc1ccc(OCCC(C)C)cc1)C(=O)O)[C@@](O)(CC(=O)O)C(=O)O	> 1	–
0.0061	C=CCCCCCC(=O)CCCCCC/C=C/[C@H](C(=O)N[C@@H](Cc1ccc(OCCC(C)C)cc1)C(=O)O)[C@@](O)(CC(=O)O)C(=O)O	> 1	–
0.0057	CC(C)CCCCC(=O)CCCCCC/C=C/[C@H](C(=O)N[C@@H](Cc1ccc(OCCC(C)C)cc1)C(=O)O)[C@@](O)(CC(=O)O)C(=O)O	> 1	–
> 5	CCCCCCCC(=O)CCCCCC/C=C/[C@H](C(=O)N[C@H](Cc1ccc(OCCC(C)C)cc1)C(=O)O)[C@@](O)(CC(=O)O)C(=O)O	> 5	–
0.017	CCCCCCCC(=O)CCCCCC/C=C/[C@H](C(=O)N[C@@H](Cc1ccccc1)C(=O)O)[C@@](O)(CC(=O)O)C(=O)O	13.9	–
0.0014	CCCCCCCC(=O)CCCCCC/C=C/[C@H](C(=O)N[C@@H](Cc1ccc(OCCC(C)C)cc1)C(=O)O)[C@@](O)(CC(=O)O)C(=O)O	> 5	–
0.15	CCCCCCCC(=O)CCCCCCCC[C@H](C(=O)N[C@@H](Cc1ccc(OCCC(C)C)cc1)C(=O)O)[C@@](O)(CC(=O)O)C(=O)O	> 5	–
0.0069	CCCCCCCCC(=O)CCCCCC/C=C/[C@H](C(=O)N[C@@H](Cc1ccc(OCCC(C)C)cc1)C(=O)O)[C@@](O)(CC(=O)O)C(=O)O	> 50	–
0.025	CCCCCCCC(O)CCCCCC/C=C/[C@H](C(=O)N[C@@H](Cc1ccc(OCCC(C)C)cc1)C(=O)O)[C@@](O)(CC(=O)O)C(=O)O (mixture of isomers)	> 1	–

Source: ChEMBL document CHEMBL2311448, “Enantioselective synthesis of derivatives and structure-activity relationship study in the development of NA255 as a novel host-targeting anti-HCV agent” (Bioorg Med Chem Lett, 2013)
